Assay outcomes from PubChem BioAssay.
A selection: hits, their analogues and other compounds. The true share with any hit is near 1.9%.
EBI2 antag: blocks human EBI2 receptor beta-arrestin signaling; P32249; EBI2 beta-arrestin recruitment, luminescence, 7a,25-OHC stimulated; inhibition, % at 5 µM; actives 0.81% (n = 360,000); in the data active = inhibition above about 38%;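 also: enzyme fragment complementation signal reports receptor beta-arrestin coupling in cells; 0% = agonist plus DMSO wells and 100% = wells without agonist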
CCR6 antag: CCR6 (human) receptor antagonism; P51684; CHO-K1 CCR6 PathHunter beta-arrestin, luminescence, CCL20-stimulated; inhibition, % at 20 µM; actives 0.49% (n = 340,000); AID 493098;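 active = compounds whose inhibition of the agonist-driven luminescence signal at 20 µM reaches about 50%, limit read from the data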;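 also: cells stimulated with CCL20 at 14 nM final; plate controls were DMSO with CCL20 for no effect and DMSO without agonist for full effect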
APJ ag: APJ receptor agonism | P35414 | CHO-K1 APJ PathHunter beta-arrestin, luminescence; 0% DMSO wells, 100% apelin | activation, % at 20 µM | actives 0.11% (n = 330,000) | AID 2520;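 active = activation more than six SD over the plate average, tested at 20 µM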;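 also: 0% = DMSO alone and 100% = apelin-13 at 10 nM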
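Assay system: CHO-K1 APJ beta-arrestin complementation cell line / Compound: single test compound dose, 20 µM final, 1% DMSO / Times: overnight seeding, 90 min compound at 25 °C, 1 h detection / Technique: beta-gal luminescence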
APJ antag: antagonists of human APJ apelin receptor; actives 0.32% (n = 330,000); CHO-K1 APJ beta-arrestin complementation, luminescence; P35414; inhibition, % at 20 µM;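 active = inhibition above about 40% at 20 µM, limit read from the data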;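 also: cells challenged with 10 nM apelin-13 agonist together with compound; plate controls were apelin-13 plus DMSO wells for no effect and DMSO wells lacking apelin-13 for full effect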
CXCR6 block: blocks human CXCR6 beta-arrestin recruitment. O00574. CHO-K1 PathHunter CXCR6 beta-arrestin, luminescence. inhibition, % at 20 µM. actives 0.36% (n = 360,000). AID 602244; in the data active = inhibition above about 34%, passing the limit was not always enough;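 also: antagonist mode with CXCL16 agonist at 10 nM final; 0% = 10 nM CXCL16 with DMSO and 100% = unstimulated wells without agonist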
Target sequence (O00574 whole entry, looked up): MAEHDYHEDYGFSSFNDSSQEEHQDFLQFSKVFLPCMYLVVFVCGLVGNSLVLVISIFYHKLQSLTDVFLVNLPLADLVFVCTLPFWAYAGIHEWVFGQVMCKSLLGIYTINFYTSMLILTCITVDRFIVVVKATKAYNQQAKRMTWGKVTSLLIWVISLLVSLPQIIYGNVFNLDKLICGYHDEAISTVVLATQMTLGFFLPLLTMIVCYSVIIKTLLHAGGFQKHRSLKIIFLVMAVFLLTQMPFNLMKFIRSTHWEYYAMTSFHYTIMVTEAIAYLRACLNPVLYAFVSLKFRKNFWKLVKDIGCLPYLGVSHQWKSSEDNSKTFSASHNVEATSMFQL
TAG inh: triacylglycerol accumulation inhibition | inhibition, % at 12.5 µM | actives 0.66% (n = 230,000) | H9c2 cells, Nile Red lipid (TAG) fluorescence; cells loaded with 200 µM oleic acid;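 active = pattern-corrected inhibition of lipid staining of at least 50% with the nuclear-stain viability signal not falling by more than 50%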;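 also: 0% = DMSO wells and 100% = triacsin C control wells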
APJ ag conf: confirmation of human APJ apelin receptor agonists; shares compounds with APJ ag; AID 2764; actives 10% (n = 310); CHO-K1 APJ PathHunter beta-arrestin, luminescence; activation, % at 20 µM;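 active = activation above 40%, taking the highest of four retests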;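 also: plate controls were DMSO wells for no effect and apelin-13 at 10 nM for full effect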
APJ antag conf: confirmation of human APJ apelin receptor antagonists; shares compounds with APJ antag; APJ beta-arrestin recruitment, luminescence, antagonist mode; inhibition, % at 20 µM; actives 66% (n = 950); AID 2766; in the data active = inhibition above about 50%
CXCR6 antag conf: confirmation of human CXCR6 receptor antagonists; shares compounds with CXCR6 block; CHO-K1 CXCR6 PathHunter beta-arrestin, luminescence; inhibition, % at 20 µM; actives 65% (n = 700);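 active = mean inhibition over four retests above 40%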;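 also: receptor stimulated with 10 nM CXCL16 agonist; beta-galactosidase fragment complementation upon beta-arrestin recruitment to receptor; plate controls were CXCL16 plus DMSO for no effect and DMSO without CXCL16 for full effect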
Active calls of the source: *; . = not tested or not shown.

SMILES	EBI2 antag	CCR6 antag	APJ ag	APJ antag	CXCR6 block	TAG inh	others
COCCCn1c(N)c(C(=O)OCCOC)c2nc3ccccc3nc21	13	13	-9	10	-5	-17
COCCNC(=O)c1c(N)n(CCC(C)C)c2nc3ccccc3nc12	20	14	-11	34	-2	.
O=c1[nH]c(O)c(/C=C2/C=CC(c3cc(Cl)ccc3Cl)=N2)c(=O)[nH]1	-4	-6	19*	-58	-6	7	APJ ag conf=30
C=C(C)[C@@H]1[C@H]2OC(=O)[C@H]1[C@]1(O)C[C@H]3O[C@]34C(=O)O[C@H]2[C@]14C	-8	10	.	.	4	-25
CCCCCCCCn1sccc1=O	61*	105*	-4	26	99*	.	CXCR6 antag conf=105*
COC(=O)C1=C(c2cccc(OC)c2OC)C[C@@H]2CC[C@H]1N2C(=O)NC1CCCCC1	-6	13	-9	-2	-6	-27
CCS(=O)(=O)Nc1cccc(C(=C2CCCCC2)c2cnc[nH]2)c1	-5	3	-5	13	5	-5
CCOC(=O)c1c(NS(=O)(=O)c2ccccc2)n(CCCOC)c2nc3ccccc3nc12	8	60*	-7	50*	18	.	APJ antag conf=9
CNc1ccc2oc(C[C@H]3O[C@@]4(CC[C@H]3C)O[C@H]([C@H](C)C(=O)c3ccc[nH]3)[C@H](C)C[C@H]4C)nc2c1C(=O)O	20	55*	2	65*	75*	51	APJ antag conf=61*;CXCR6 antag conf=69*
C=C1C(=O)O[C@@H]2C[C@@H](C)[C@@H]3C4OC4C(=O)[C@@]3(C)[C@@H](O)[C@H]12 (some centres not stated)	42	29	2	42*	34	111*	APJ antag conf=42
Cc1sc(-n2c(C)cc(C=C3C(=O)NC(=O)NC3=O)c2C)c(C#N)c1C	.	1	11*	9	.	.	APJ ag conf=21
O=C(N/N=C/c1c(O)n(-c2ccccc2)c(=S)[nH]c1=O)c1ccccc1	4	12	-4	1	9	-9
Cc1cc(/C=C2\C(=O)NC(=O)N(c3ccc(Cl)cc3)C2=O)c(C)n1-c1sc2c(c1C#N)CCCC2	29	-12	4	7	-9	.
COc1cc(/C=C/[N+](=O)[O-])ccc1OC(=O)c1cccnc1	-11	82*	4	59*	57*	.	APJ antag conf=72*;CXCR6 antag conf=63*
O=C1C(=O)c2ccccc2-c2ccccc21	-60	34	37*	-3	22	120	APJ ag conf=42*
CC1(C)C[C@H]2C=C(C=O)[C@]3(C=O)C[C@]3(C)[C@H]2C1	4	30	31*	-26	-3	.	APJ ag conf=33
O=C(CCNC(=O)N1C[C@H]2C[C@@H](C1)c1cccc(=O)n1C2)Nc1ccc(F)cc1	-3	-5	-3	3	-10	.
NC(N)=N/N=C/c1ccc(N(c2ccccc2)c2ccccc2)cc1	-8	15	40*	-20	-13	.	APJ ag conf=30
CCCSc1nc(O)c(CC)c(=O)n1C(C)CC (configuration not stated)	-15	-7	60*	13	-3	.	APJ ag conf=62*
c1ccc(-c2nc(N3CCOCC3)s[n+]2-c2ccccc2)cc1	-4	-16	-2	11	-22	0
COC(=O)C1CN(C#N)N(c2ccc(Cl)cc2)C12c1ccccc1-c1ccccc12 (configuration not stated)	53*	32	2	21	23	134
C=C(C=O)C[C@@H]1C[C@H](O)C2OC3C[C@]4(C)OC5/C=C\CC6OC7C(CC=CCC6OC5CCCC4OC3CC2O1)OC1CC2OC3CC(=O)OC3C[C@@H](C)C[C@@]2(C)OC1C[C@@H]7C (some centres not stated)	.	47	21*	-12	.	.	APJ ag conf=19
COc1ccc(C2CC(c3c(O)n(CCc4ccccc4)c(=O)[nH]c3=O)=NN2)cc1OC (configuration not stated)	0	104*	-13	4	90*	11	CXCR6 antag conf=104*
C=C1C(=O)O[C@@H]2C[C@@H](C)[C@@H]3C=CC(=O)[C@@]3(C)[C@@H](OC(=O)CC(=O)O[C@H]3[C@@H]4C(=C)C(=O)O[C@@H]4C[C@@H](C)[C@@H]4C=CC(=O)[C@]43C)[C@H]12	51*	98*	-9	83*	92*	.	APJ antag conf=115*;CXCR6 antag conf=100*
CCCCCn1c(NC(=O)c2ccco2)c(C(=O)OCC)c2nc3ccccc3nc21	20	38	-10	49*	-4	.	APJ antag conf=28
SMILES	EBI2 antag	CCR6 antag	APJ ag	APJ antag	CXCR6 block	TAG inh	others
CCCCNC(=O)c1c(N)n(CCCOC)c2nc3ccccc3nc12	23	2	-8	37	0	.
N#CCCn1cc(C(=O)Nc2ccccc2Cl)c(-c2ccc(F)cc2)n1	-1	8	-4	8	20	.
CCCC(C)n1[nH]c(=O)c2c1NC(=O)CSC2c1ccccc1 (configuration not stated)	-1	6	-2	12	-5	-7
O=c1c2ccccc2nc(-c2ccccc2)n1-c1ccccc1	-8	1	-1	16	-8	-10
C=CCN1C[C@@H](C)N(C(c2ccc(C(=O)N(CC)CC)cc2)c2cccc(OC)c2)C[C@@H]1C (some centres not stated)	-3	10	-4	-5	6	10
CC12CC1(C)C(=O)N(c1cc(Cl)cc(Cl)c1)C2=O (configuration not stated)	-11	8	.	.	10	-9
CC1(C)N(O)C2CCCCC2N1O (configuration not stated)	0	13	-3	-13	-1	-17
CC(C)CCn1c(N)c(C(=O)NCc2cccs2)c2nc3ccccc3nc21	16	-10	-13	55*	1	.	APJ antag conf=-3
COc1ccc(C(=O)C2CCCN(CCO)C2)c(C)c1 (configuration not stated)	1	-3	-2	111*	14	-4	APJ antag conf=26
COC(=O)C1=C(c2ccccc2)C[C@@H]2CC[C@H]1N2C(=O)NCCS(C)=O (some centres not stated)	-23	-2	-2	25	-7	-6
COC(=O)C1=C(c2ccccc2)C[C@@H]2CC[C@H]1N2C(=O)N1CCC(C)CC1	10	14	2	18	-5	-7
CCOC(=O)C1(c2ccccc2)CCN(CCC(=O)Nc2ccc(C(=O)OC)cc2)CC1	13	14	-2	10	2	0
